Reference: ChEMBL document CHEMBL2146394, “Design and synthesis of pyrrolo[3,2-d]pyrimidine HER2/EGFR dual inhibitors: improvement of the physicochemical and pharmacokinetic profiles for potent in vivo anti-tumor efficacy” (Bioorg Med Chem, 2012)
Blank lines part the entries; values can stand above or below the compound they belong to.

Legend:
BT-474 [1] = test: Growth inhibition of HER2 over-expressing human BT474 cells after 5 days; type: functional; conditions: BT-474, 120 h
Method in brief: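 BT-474 cells kept in RPMI 1640 with 10% heat-inactivated FBS. Seeded at 3×10⁴ cells/well and allowed to attach overnight. Treated continuously with compound for 5 days. Live cells counted with a particle analyzer; GI₅₀ derived.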

[2] = Metabolic stability in mouse hepatic microsomes at 1 umol/L after 20 mins; type: ADME; conditions: liver microsomes, read-out: Stability
[3] = Metabolic stability in human hepatic microsomes at 1 umol/L after 20 mins; type: ADME; conditions: liver microsomes, read-out: Stability
Method in brief: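 Human liver microsomes (0.2 mg/mL protein) with 1 µmol/L compound in 50 mmol/L phosphate pH 7.4 plus an NADPH-generating system (glucose-6-phosphate, β-NADP⁺, G6PDH, MgCl₂). Incubated at 37 °C for 0 and 20 min, stopped with acetonitrile, duplicates. Remaining compound measured by HPLC with photodiode array detection.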

[4] = biological target: Receptor tyrosine-protein kinase erbB-2 (Homo sapiens, UniProt P04626); test: Inhibition of human N-terminal DYKDDDD tagged HER2 cytoplasmic domain amino acid 676 to 1255 expressed in baculovirus after 5 mins by scintillation counter
Chain of Receptor tyrosine-protein kinase erbB-2 (P04626 whole entry, the tested form may be a part): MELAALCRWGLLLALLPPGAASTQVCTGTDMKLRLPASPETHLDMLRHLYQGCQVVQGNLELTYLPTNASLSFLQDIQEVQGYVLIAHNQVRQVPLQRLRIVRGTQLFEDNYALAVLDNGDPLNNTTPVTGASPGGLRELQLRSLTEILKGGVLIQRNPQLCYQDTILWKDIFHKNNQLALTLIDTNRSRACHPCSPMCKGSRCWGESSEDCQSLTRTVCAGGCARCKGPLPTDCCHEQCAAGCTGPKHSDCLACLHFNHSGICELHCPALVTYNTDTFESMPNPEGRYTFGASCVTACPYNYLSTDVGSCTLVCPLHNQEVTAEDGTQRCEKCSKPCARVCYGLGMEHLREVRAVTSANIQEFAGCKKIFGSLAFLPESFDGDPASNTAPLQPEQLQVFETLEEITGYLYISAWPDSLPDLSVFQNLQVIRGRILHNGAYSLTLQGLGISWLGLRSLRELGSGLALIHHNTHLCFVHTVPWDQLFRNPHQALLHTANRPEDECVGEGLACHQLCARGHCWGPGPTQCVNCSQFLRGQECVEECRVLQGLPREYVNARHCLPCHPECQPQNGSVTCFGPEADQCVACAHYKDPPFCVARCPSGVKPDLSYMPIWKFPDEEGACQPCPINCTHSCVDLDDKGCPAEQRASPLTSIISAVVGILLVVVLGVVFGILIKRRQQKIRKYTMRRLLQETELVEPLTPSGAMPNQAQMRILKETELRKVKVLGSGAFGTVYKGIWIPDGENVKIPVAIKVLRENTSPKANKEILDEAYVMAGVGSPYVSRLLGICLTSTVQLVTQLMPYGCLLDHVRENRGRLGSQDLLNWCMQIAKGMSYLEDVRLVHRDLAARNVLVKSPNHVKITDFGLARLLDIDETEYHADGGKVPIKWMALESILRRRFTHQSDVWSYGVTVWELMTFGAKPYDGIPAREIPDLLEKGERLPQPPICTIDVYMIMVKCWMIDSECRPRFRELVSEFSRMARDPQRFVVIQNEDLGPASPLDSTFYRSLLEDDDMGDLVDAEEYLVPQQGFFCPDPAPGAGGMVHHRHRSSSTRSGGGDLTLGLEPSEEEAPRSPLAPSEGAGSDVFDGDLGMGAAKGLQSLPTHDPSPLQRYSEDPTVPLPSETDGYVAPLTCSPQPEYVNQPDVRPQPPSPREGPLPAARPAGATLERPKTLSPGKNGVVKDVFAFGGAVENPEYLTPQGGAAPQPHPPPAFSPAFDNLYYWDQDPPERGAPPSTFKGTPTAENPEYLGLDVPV
Method in brief: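 FLAG-purified HER2 cytoplasmic domain in 50 mmol/L Tris-HCl pH 7.5, 5 mmol/L MnCl₂, 0.01% Tween-20, 2 mmol/L DTT, with poly-Glu-Tyr (4:1) and [γ-³²P]ATP. Compound and enzyme preincubated 5 min at room temperature; reaction started with ATP, 10 min at room temperature. Stopped with 10% TCA, filter-harvested, washed with 3% phosphoric acid, scintillation counted.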

[5] = biological target: Tyrosine-protein kinase CSK (Homo sapiens, UniProt P41240); test: Inhibition of CSK after 5 mins
Method in brief: (§1)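 AlphaScreen tyrosine kinase assay: 50 mmol/L Tris-HCl pH 7.5, 5 mmol/L MnCl₂, 5 mmol/L MgCl₂, 0.01% Tween-20, 2 mmol/L DTT, biotinylated poly-Glu-Tyr (4:1), kinase-optimized enzyme, ATP and time (5–60 min). Seven compound concentrations, 0.01–10000 nmol/L, preincubated 5 min at room temperature. Stopped with EDTA plus streptavidin donor and PY-100 or PT66 acceptor beads; read after >12 h in the dark. Controls: no compound; no ATP.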

Angiopoietin-1 receptor = Angiopoietin-1 receptor (Homo sapiens, UniProt Q02763); test: Inhibition of TIE2 after 5 mins; method in brief: as §1
[6] = biological target: Hepatocyte growth factor receptor (Homo sapiens, UniProt P08581); test: Inhibition of c-Met after 5 mins; method in brief: as §1
[7] = Antitumor activity against human 4-1ST cells xenografted in BALB/c nu/nu mouse at 50 mg/kg, po bid administered 14 days measured on day 31 relative to control; type: functional
Method in brief: (§2)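 4-1ST human gastric tumour tissue from donor animals minced and implanted subcutaneously in nude mice or nude rats. Tumours of 200–300 mm³ used. Compounds in 0.5% (w/v) methylcellulose given orally twice daily at 10 mL/kg for 14 days; control got vehicle. Doses expressed as salt-free. Caliper volume (a×b²/2) measured blind 2–3 times weekly. T/C (%) versus control; five mice or eight rats per group.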

[8] = Antitumor activity against human 4-1ST cells xenografted in BALB/c nu/nu mouse at 100 mg/kg, po bid administered 14 days measured on day 31 relative to control; type: functional; method in brief: as §2
[9] = Antitumor activity against human 4-1ST cells xenografted in F344/N jcl-rnu rat at 25 mg/kg, po bid administered 14 days measured on day 31 relative to control; type: functional; method in brief: as §2
[10] = biological target: Proto-oncogene tyrosine-protein kinase Src (Homo sapiens, UniProt P12931); test: Inhibition of Src after 5 mins; method in brief: as §1
Chain of Proto-oncogene tyrosine-protein kinase Src (P12931 2-536 limits assumed): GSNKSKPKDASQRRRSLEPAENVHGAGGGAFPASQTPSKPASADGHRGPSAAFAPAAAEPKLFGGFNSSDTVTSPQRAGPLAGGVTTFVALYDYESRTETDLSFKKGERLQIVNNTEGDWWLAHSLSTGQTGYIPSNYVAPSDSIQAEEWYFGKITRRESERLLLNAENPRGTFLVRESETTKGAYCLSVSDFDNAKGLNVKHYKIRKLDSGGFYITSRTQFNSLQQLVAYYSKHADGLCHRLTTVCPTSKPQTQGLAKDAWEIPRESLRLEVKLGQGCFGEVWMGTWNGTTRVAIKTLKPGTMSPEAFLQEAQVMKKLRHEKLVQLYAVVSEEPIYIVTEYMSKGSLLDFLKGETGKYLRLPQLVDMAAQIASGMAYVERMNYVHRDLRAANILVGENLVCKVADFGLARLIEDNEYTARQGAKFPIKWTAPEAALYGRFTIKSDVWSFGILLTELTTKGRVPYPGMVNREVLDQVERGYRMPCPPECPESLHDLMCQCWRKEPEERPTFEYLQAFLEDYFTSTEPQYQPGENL

Focal adhesion kinase 1 = Focal adhesion kinase 1 (Homo sapiens, UniProt Q05397); test: Inhibition of full length N-terminal FLAG-tagged FAK expressed in baculovirus after 5 mins; method in brief: as §1
[11] = biological target: Mast/stem cell growth factor receptor Kit (Homo sapiens, UniProt P10721); test: Inhibition of c-kit after 5 mins; method in brief: as §1
[12] = biological target: Mitogen-activated protein kinase kinase kinase 1 (Homo sapiens, UniProt Q13233); test: Inhibition of C-terminal FLAG-tagged MEKK expressed in baculovirus after 5 mins by scintillation counter
[13] = biological target: Insulin-like growth factor 1 receptor (Homo sapiens, UniProt P08069); test: Inhibition of IGF-1R after 5 mins; method in brief: as §1
[14] = biological target: Tyrosine-protein kinase ZAP-70 (Homo sapiens, UniProt P43403); test: Inhibition of ZAP70 after 5 mins; method in brief: as §1
Chain of Tyrosine-protein kinase ZAP-70 (P43403 whole entry): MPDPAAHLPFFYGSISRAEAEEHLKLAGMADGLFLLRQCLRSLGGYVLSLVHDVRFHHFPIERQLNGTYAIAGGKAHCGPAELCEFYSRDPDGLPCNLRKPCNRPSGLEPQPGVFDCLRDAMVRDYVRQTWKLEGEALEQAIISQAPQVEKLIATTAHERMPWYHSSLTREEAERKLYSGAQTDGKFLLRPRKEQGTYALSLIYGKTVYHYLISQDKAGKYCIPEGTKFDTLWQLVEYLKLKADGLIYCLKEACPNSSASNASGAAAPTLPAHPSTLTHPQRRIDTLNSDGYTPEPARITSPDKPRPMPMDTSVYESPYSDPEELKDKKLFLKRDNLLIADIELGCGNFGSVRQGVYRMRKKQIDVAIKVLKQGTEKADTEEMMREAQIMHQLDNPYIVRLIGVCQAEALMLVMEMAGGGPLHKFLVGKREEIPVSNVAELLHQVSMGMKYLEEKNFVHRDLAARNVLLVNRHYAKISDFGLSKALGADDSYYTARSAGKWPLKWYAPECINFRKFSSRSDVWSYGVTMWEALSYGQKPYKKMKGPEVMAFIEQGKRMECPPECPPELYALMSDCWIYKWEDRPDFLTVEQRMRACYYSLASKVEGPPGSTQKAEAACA

[15] = biological target: Mitogen-activated protein kinase 3 (Homo sapiens, UniProt P27361); test: Inhibition of N-terminal FLAG-tagged ERK1 expressed in baculovirus after 5 mins by scintillation counter
[16] = biological target: Inhibitor of nuclear factor kappa-B kinase subunit beta (Homo sapiens, UniProt O14920); test: Inhibition of C-terminal FLAG-tagged IKKbeta expressed in baculovirus after 5 mins by scintillation counter
[17] = biological target: Mitogen-activated protein kinase 8 (Homo sapiens, UniProt P45983); test: Inhibition of N-terminal FLAG-tagged JNK1 expressed in baculovirus after 5 mins by scintillation counter
[18] = biological target: Protein kinase C theta type (Homo sapiens, UniProt Q04759); test: Inhibition of N-terminal FLAG-tagged PKCtheta expressed in baculovirus after 5 mins by scintillation counter
[19] = biological target: Fibroblast growth factor receptor 1 (Homo sapiens, UniProt P11362); test: Inhibition of FGFR1 after 5 min; method in brief: as §1
[20] = biological target: Dual specificity protein kinase TTK (Homo sapiens, UniProt P33981); test: Inhibition of N-terminal FLAG-tagged TTK expressed in baculovirus after 5 mins by scintillation counter
[21] = biological target: T1, Tyrosine-protein kinase Lyn (Homo sapiens, UniProt P07948); test: Inhibition of LYN B after 5 mins; method in brief: as §1
T1 sequence (P07948 whole entry, the tested form may be a part): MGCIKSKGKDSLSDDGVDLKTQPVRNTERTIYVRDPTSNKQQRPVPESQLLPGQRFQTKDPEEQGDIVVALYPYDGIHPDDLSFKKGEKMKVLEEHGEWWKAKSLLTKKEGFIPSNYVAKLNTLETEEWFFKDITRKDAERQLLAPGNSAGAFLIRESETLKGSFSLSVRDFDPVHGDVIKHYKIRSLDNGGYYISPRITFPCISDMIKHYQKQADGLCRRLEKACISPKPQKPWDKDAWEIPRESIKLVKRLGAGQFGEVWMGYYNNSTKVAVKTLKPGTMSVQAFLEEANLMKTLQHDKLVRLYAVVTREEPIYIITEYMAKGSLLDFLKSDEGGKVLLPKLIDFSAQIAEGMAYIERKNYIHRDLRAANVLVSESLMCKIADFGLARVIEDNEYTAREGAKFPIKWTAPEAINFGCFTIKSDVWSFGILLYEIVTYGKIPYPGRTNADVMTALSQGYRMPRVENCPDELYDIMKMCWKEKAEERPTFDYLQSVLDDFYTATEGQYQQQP

[22] = biological target: Receptor tyrosine-protein kinase erbB-4 (Homo sapiens, UniProt Q15303); test: Inhibition of HER4 cytoplasmic domain after 5 mins by scintillation counter
Method in brief: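 HER4 cytoplasmic domain run as in the HER2/EGFR radiometric [γ-³²P]ATP filter assay: 5 min enzyme–compound preincubation, 10 min reaction at room temperature, TCA stop, scintillation count, nonlinear-regression IC₅₀.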

[23] = biological target: Serine/threonine-protein kinase PLK1 (Homo sapiens, UniProt P53350); test: Inhibition of N-terminal FLAG-tagged PLK1 expressed in baculovirus after 5 mins by scintillation counter
[24] = Antitumor activity against human 4-1ST cells xenografted in F344/N jcl-rnu rat at 12.5 mg/kg, po bid administered 14 days measured on day 31 relative to control; type: functional; method in brief: as §2
[25] = biological target: Vascular endothelial growth factor receptor 2 (Homo sapiens, UniProt P35968); test: Inhibition of N-terminal FLAG-tagged VEGFR2 cytoplasmic domain expressed in baculovirus after 5 mins; method in brief: as §1
[26] = biological target: T1, Tyrosine-protein kinase Lyn; test: Inhibition of LYN A after 5 mins; method in brief: as §1
[27] = biological target: Cytoplasmic tyrosine-protein kinase BMX (Homo sapiens, UniProt P51813); test: Inhibition of full length N-terminal FLAG-tagged BMX expressed in baculovirus after 5 mins; method in brief: as §1
[28] = biological target: Dual specificity mitogen-activated protein kinase kinase 5 (Homo sapiens, UniProt Q13163); test: Inhibition of N-terminal FLAG-tagged MEK5 expressed in baculovirus after 5 mins by scintillation counter
Chain of Dual specificity mitogen-activated protein kinase kinase 5 (Q13163 whole entry): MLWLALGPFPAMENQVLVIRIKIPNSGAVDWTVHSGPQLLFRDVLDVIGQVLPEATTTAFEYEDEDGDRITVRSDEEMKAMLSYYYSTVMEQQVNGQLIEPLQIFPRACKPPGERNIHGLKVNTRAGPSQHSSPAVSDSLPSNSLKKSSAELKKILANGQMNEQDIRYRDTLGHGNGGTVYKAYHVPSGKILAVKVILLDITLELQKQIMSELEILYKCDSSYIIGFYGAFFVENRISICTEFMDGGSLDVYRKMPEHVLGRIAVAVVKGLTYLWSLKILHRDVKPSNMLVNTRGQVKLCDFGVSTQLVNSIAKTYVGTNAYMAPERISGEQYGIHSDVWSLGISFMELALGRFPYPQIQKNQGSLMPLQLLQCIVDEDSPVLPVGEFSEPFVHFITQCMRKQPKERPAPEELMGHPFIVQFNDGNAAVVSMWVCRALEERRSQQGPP

[29] = biological target: Fibroblast growth factor receptor 3 (Homo sapiens, UniProt P22607); test: Inhibition of FGFR3 after 5 mins; method in brief: as §1
Insulin receptor = Insulin receptor (Homo sapiens, UniProt P06213); test: Inhibition of INSR after 5 mins; method in brief: as §1
[30] = biological target: Mitogen-activated protein kinase kinase kinase 5 (Homo sapiens, UniProt Q99683); test: Inhibition of N-terminal FLAG-tagged ASK1 expressed in baculovirus after 5 mins by scintillation counter
[31] = biological target: Vascular endothelial growth factor receptor 1 (Homo sapiens, UniProt P17948); test: Inhibition of VEGFR1 after 5 mins; method in brief: as §1
Aurora kinase B = Aurora kinase B (Homo sapiens, UniProt Q96GD4); test: Inhibition of N-terminal His6-tagged Aurora B expressed in baculovirus after 5 mins by scintillation counter
[32] = biological target: Mitogen-activated protein kinase kinase kinase 7 (Homo sapiens, UniProt O43318); test: Inhibition of N-terminal FLAG-tagged TAK1 expressed in baculovirus after 5 mins by scintillation counter
[33] = biological target: Dual specificity mitogen-activated protein kinase kinase 1 (Homo sapiens, UniProt Q02750); test: Inhibition of N-terminal GST-tagged MEK1 after 5 mins by scintillation counter
[34] = biological target: Glycogen synthase kinase-3 beta (Homo sapiens, UniProt P49841); test: Inhibition of N-terminal FLAG-tagged GSK3beta expressed in baculovirus after 5 mins by scintillation counter
Chain of Glycogen synthase kinase-3 beta (P49841 whole entry): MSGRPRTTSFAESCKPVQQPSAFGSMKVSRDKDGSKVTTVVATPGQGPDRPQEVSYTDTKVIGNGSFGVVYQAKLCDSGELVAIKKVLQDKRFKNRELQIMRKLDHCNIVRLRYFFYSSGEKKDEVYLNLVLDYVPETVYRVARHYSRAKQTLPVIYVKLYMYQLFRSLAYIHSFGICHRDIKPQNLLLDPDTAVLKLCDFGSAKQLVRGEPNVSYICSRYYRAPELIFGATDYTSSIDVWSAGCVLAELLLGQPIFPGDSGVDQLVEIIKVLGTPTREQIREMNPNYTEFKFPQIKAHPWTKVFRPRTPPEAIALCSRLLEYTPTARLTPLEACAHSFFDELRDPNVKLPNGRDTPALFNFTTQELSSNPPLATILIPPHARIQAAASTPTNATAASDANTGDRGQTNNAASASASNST

[35] = biological target: Mitogen-activated protein kinase 14 (Homo sapiens, UniProt Q16539); test: Inhibition of N-terminal FLAG-tagged p38alpha expressed in baculovirus after 5 mins by scintillation counter
[36] = biological target: Serine/threonine-protein kinase B-raf (Homo sapiens, UniProt P15056); test: Inhibition of N-terminal FLAG-tagged B-raf expressed in baculovirus after 5 mins by scintillation counter
[37] = Apparent permeability across basolateral to apical side in human Caco2 cells at 10 umol/L; type: ADME, cell-based; conditions: Caco-2
Method in brief: (§3)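 Confluent Caco-2 monolayers on collagen-coated polycarbonate Transwell membranes. HBSS with 10 mmol/L HEPES, 15 mmol/L glucose and 1% BSA, pH 7.3–7.5. Compound dosed at 10 µmol/L apically (A→B) or basolaterally (B→A), 37 °C, 5% CO₂. Receivers sampled at 1 and 2 h; LC/MS/MS. Papp from receiver concentration slope; duplicates.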

[38] = biological target: Epidermal growth factor receptor (Homo sapiens, UniProt P00533); test: Inhibition of human N-terminal DYKDDDD tagged EGFR cytoplasmic domain amino acid 669 to 1210 expressed in baculovirus after 5 mins by scintillation counter
Chain of Epidermal growth factor receptor (P00533 whole entry, the tested form may be a part): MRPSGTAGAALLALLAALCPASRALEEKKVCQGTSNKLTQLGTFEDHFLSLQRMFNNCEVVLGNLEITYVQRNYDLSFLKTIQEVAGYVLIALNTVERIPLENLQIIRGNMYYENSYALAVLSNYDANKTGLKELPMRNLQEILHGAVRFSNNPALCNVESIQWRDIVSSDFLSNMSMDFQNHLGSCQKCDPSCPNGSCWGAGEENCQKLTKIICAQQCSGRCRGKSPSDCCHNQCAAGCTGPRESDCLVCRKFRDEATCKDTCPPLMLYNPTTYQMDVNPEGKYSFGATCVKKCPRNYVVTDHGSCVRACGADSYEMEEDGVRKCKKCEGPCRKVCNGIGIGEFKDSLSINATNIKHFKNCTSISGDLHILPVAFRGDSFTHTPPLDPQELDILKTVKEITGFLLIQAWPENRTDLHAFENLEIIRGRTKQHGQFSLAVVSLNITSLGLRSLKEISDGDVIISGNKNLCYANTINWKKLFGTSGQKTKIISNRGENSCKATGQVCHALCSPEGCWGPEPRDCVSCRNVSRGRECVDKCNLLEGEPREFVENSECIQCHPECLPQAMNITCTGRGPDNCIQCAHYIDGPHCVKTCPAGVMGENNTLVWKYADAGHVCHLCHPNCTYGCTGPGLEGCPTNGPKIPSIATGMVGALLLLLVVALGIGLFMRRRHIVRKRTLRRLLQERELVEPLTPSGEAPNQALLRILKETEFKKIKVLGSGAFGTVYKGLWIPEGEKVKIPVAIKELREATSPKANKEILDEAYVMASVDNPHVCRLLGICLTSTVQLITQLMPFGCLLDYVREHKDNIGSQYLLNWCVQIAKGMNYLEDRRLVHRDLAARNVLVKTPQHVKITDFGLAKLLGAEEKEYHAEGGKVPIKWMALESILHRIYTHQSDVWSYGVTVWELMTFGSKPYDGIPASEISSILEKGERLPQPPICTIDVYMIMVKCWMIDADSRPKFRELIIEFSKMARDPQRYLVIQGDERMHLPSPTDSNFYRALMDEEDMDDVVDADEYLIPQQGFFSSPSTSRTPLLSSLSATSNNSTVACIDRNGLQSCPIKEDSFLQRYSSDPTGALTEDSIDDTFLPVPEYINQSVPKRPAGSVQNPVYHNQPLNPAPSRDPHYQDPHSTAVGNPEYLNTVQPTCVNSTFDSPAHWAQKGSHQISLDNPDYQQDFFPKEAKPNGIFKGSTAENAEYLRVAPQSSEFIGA

[39] = Apparent permeability across apical to basolateral side in human Caco2 cells at 10 umol/L; type: ADME, cell-based; conditions: Caco-2; method in brief: as §3
BT-474 [40] = test: Antitumor activity against human BT474 cells xenografted in BALB/c nu/nu mouse at 100 mg/kg, po bid administered 14 days measured on day 31 relative to control; type: functional
Method in brief: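 BT-474 xenografts: 1×10⁷ cells in Matrigel implanted subcutaneously into the right flank of female BALB/c nu/nu mice. Estradiol dipropionate 0.25 mg given intramuscularly on days 0 and 7. Tumours of 200–300 mm³ used. Dosing 100 mg/kg orally bid in 0.5% methylcellulose for 14 days. Volume a×b²/2 by calipers. T/C (%) compared at day 31.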

SMILES: CC(C)S(=O)(=O)CC(=O)NCCn1ccc2ncnc(Nc3ccc(Oc4cccc(C(F)(F)F)c4)c(Cl)c3)c21
GI50 (BT-474 [1]): 0.048 µM | microsomal CLint at 1 µM [2]: 35 µL/min/mg | microsomal CLint at 1 µM [3]: 42 µL/min/mg | IC50 [4]: 0.011 µM

SMILES: CC(C)(C(=O)NCCn1ccc2ncnc(Nc3ccc(Oc4cccc(Cl)c4)c(Cl)c3)c21)S(C)(=O)=O.Cc1ccc(S(=O)(=O)O)cc1
IC50 [5]: 5.1 µM | IC50 (Angiopoietin-1 receptor): > 10 µM | IC50 [6]: 3.9 µM | T/C [7]: 41% | T/C [8]: 0% | T/C [9]: -1% | IC50 [10]: > 10 µM | IC50 (Focal adhesion kinase 1): > 10 µM | IC50 [11]: > 10 µM | IC50 [12]: > 10 µM | IC50 [13]: > 10 µM | IC50 [14]: > 10 µM | IC50 [15]: > 10 µM | IC50 [16]: > 10 µM | IC50 [17]: > 10 µM | IC50 [18]: > 10 µM | IC50 [19]: > 10 µM | IC50 [20]: > 10 µM | IC50 [21]: 3.3 µM | IC50 [22]: 0.16 µM | IC50 [23]: > 10 µM | T/C [24]: 41% | IC50 [25]: > 10 µM | IC50 [26]: 3.6 µM | IC50 [27]: > 10 µM | IC50 [28]: > 10 µM | IC50 [29]: > 10 µM | IC50 (Insulin receptor): > 10 µM | IC50 [30]: > 10 µM | IC50 [31]: > 10 µM | IC50 (Aurora kinase B): 0.5 µM | IC50 [32]: > 10 µM | IC50 [33]: 0.98 µM | IC50 [34]: > 10 µM | IC50 [35]: > 10 µM | IC50 [36]: > 10 µM

SMILES: CS(=O)(=O)CC(=O)NCCn1ccc2ncnc(Nc3ccc(Oc4cccc(C(F)(F)F)c4)c(Cl)c3)c21
GI50 (BT-474 [1]): 0.0052 µM | microsomal CLint at 1 µM [2]: 11 µL/min/mg | Papp B→A at 10 µM [37]: 8.29 ×10⁻⁶ cm/s | microsomal CLint at 1 µM [3]: 18 µL/min/mg | IC50 [4]: 0.0063 µM | IC50 [38]: 0.015 µM | T/C (BT-474 [40]): 80% | Papp A→B at 10 µM [39]: 0.52 ×10⁻⁶ cm/s

Continued, in another order:

GI50 (BT-474 [1]): 0.0039 µM | Papp B→A at 10 µM [37]: 6.79 ×10⁻⁶ cm/s | microsomal CLint at 1 µM [3]: 11 µL/min/mg | IC50 [4]: 0.0029 µM | IC50 [38]: 0.0067 µM | Papp A→B at 10 µM [39]: 0.67 ×10⁻⁶ cm/s
SMILES: CS(=O)(=O)CC(=O)NCCn1ccc2ncnc(Nc3ccc(Oc4cccc(Cl)c4)c(Cl)c3)c21

GI50 (BT-474 [1]): 0.056 µM | Papp B→A at 10 µM [37]: 7.69 ×10⁻⁶ cm/s | microsomal CLint at 1 µM [3]: 21 µL/min/mg | Papp A→B at 10 µM [39]: 2.85 ×10⁻⁶ cm/s
SMILES: CC(C)(C(=O)NCCn1ccc2ncnc(Nc3ccc(Oc4cccc(Cl)c4)c(Cl)c3)c21)S(C)(=O)=O
T/C (BT-474 [40]): 24%
